The results in this text go back to ChEMBL document CHEMBL4513216, “Probing the Open Global Health Chemical Diversity Library for Multistage-Active Starting Points for Next-Generation Antimalarials” (ACS Infect Dis, 2020).

The data set in a line: Toxicity liver stage against HepG2, at 10uM. The data set is classed as cell-based. Also on record: test concentration 10 uM, cell line HepG2-A16-CD81EGFP. The following applies: human, HepG2-A16-CD81EGFP cells; read-out: INHIBITION
The procedure, abridged:
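Uninfected HepG2-A16-CD81EGFP cells, 3 × 10^3 per well, 1536-well, plated on prespotted compound at 10 μM final, parasite-free screening media added to match infected plates; puromycin 10 μM positive, DMSO 0.5% negative; run in parallel with 48 h PbLuc assay at 37 °C, 5% CO2; viability by CellTiter-Glo luminescence, normalized to controls.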
For `CC1(C)Oc2ccc(S(=O)(=O)NCCCn3ccnc3)cc2NC1=O`, the cytotoxicity at 10 µM amounted to 14.5%.
Regarding `O=C(NC[C@H]1OC[C@@H](NCc2ccccc2)[C@@H]1O)Nc1ccc(F)cc1`, the cytotoxicity at 10 µM is -10.8%.
The result for `CN1CCC(N[C@@H]2CO[C@H](CNC(=O)c3cccs3)[C@H]2O)CC1` reads -0.376%; that for `CCN(CC)CC[C@H]1CN(C(=O)C2CCC2)CC[C@H]1CC(=O)O`, 1.35%; that for `CCN1Cc2cc(OC)ccc2N(CC(C)(C)O)CCC1=O`, -12.2%.
The result for `CC(C)NC(=O)Cc1cnc(-n2cccc2)s1` reads -4.6%; that for `CCc1c(C)sc2nc3n(CCN4CCOCC4)nc(SC)n3c(=O)c12`, 1.09%; that for `NC(=O)CSc1nnc2[nH]c(=O)c3c(n12)CCCC3`, -4.44%.
The result for `COc1ccc(CN2Cc3[nH]nc(C(=O)N(C)C)c3C2)cc1` reads -2.48%; that for `c1cnc(NC[C@H]2OC[C@@H]3CCN(Cc4ccncc4)C[C@@H]32)nc1`, -4.61%.
In the case of `O=C(C1CCOC1)N1CCN(Cc2ccncc2)c2ncccc2C1` (configuration not stated), the cytotoxicity at 10 µM worked out at 0.617%.
The result for `CC(C)CNC(=O)c1cc2c(s1)CCN2S(C)(=O)=O` reads -0.522%; that for `O=c1c2cn[nH]c2nc(SCCN2CCCC2)n1-c1ccccc1`, -2.03%; that for `O=C(COc1coc(CN2CCCC2)cc1=O)NCc1ccccc1Cl`, -0.317%.
Turning to `O=S(=O)(Nc1cnn(C2CCOCC2)c1)c1c(F)cccc1F`, the cytotoxicity at 10 µM came out at 13.9%.
The result for `CC(C)CN1C[C@@H]2CN(C(=O)[C@H]3CCCO3)C[C@@H]2C1=O` reads 6.03%; that for `CC[C@H]1NCCC[C@]12CCC(=O)N2Cc1ccncc1`, 6.29%; that for `Cc1ccc(C)c(NCc2nc3n(n2)CCCCC3)c1`, 6.39%.
To `CNc1[nH]nc(N)c1NC(=O)c1ccccc1` belongs 9.96%.
Turning to `Cc1nn(C)c2cnn(Cc3ccc(C(=O)NCC4CCCO4)o3)c12` (configuration not stated), the cytotoxicity at 10 µM was determined as 9.37%.
To `CCn1nc(C)c2nc(C(C)C)nc(NCCOC)c21` belongs 6.3%; to `COCCC(=O)N1CCOCC(Cc2ccc3c(ccn3C)c2)C1` (configuration not stated), 6.66%.
The result for `CC(C(N)=O)n1nc(-c2cccs2)cc(N)c1=O` (configuration not stated) reads 6.44%; that for `O=C(NCC1CCOCC1)c1cc(-c2ccncc2)c2cnccc2n1`, -0.762%; that for `Cn1ccc(NC(=O)CN2CCC(Oc3cnccn3)CC2)n1`, 4.3%.
To `CN1CCC(c2[nH]ncc2S(C)(=O)=O)CC1` belongs -7.06%; to `CCCC(=O)N1CCC(c2cc[nH]n2)C1` (configuration not stated), 1.2%; to `CC(=O)N1CCCC1c1cccc(Oc2ccccc2F)n1` (configuration not stated), -2.53%.
`O=C1CC2(CCN(C(=O)c3ccccn3)C2)Nc2ccccc2N1` (configuration not stated): the cytotoxicity at 10 µM turned out to be 10.9%.
The result for `CCn1cnc2c(c(Br)nn2C)c1=O` reads 4.37%.
Turning to `CCN(CC(C)C#N)C(=O)CNc1cc(Cl)ccc1C(N)=O` (configuration not stated), the cytotoxicity at 10 µM worked out at 17.6%.
The result for `Cc1oc(C(=O)Nc2ccccc2F)cc1S(N)(=O)=O` reads -1.07%; that for `Cc1noc(C)c1C(=O)N(C)C(C)c1ccncc1` (configuration not stated), 0.66%; that for `COc1c(F)cc(NC(=O)N2CCC(CSC)C2)cc1F` (configuration not stated), 10.2%.
The result for `O=C(Cc1csc(Cc2ccccn2)n1)NCCCN1CCCC1=O` reads -6.29%.
As for `COc1ccc(CNC(=O)N2CCOCC2C2CC2)c(C)c1` (configuration not stated), the cytotoxicity at 10 µM came out at 4.54%.
To `COCc1cccc(C(=O)N2CCN(C3=NCC(C)(C)S3)CC2)c1` belongs 4.65%; to `Cc1ccc(C(=O)Nc2ccc(N3CCC(O)CC3)c(C#N)c2)s1`, -5.71%; to `CC(=O)NCCc1ccc(S(=O)(=O)N(C)C(C)C(C)(C)C)s1` (configuration not stated), -3.58%.
The result for `c1csc(-c2nc(CN3CCCC3Cn3cccn3)co2)c1` (configuration not stated) reads 11.1%.
To `CC(C)C(=O)NC1CCN(CCO)CC1` belongs -8.84%.
Regarding `Cc1ccc(CC(=O)NCC(Cc2ccc(F)cc2)C(N)=O)cn1` (configuration not stated), the cytotoxicity at 10 µM worked out at 12%.
To `O=S(=O)(NCCCN1CC=CC1)c1cncc(Cl)c1` belongs -6.38%.
Consider `COCCOCC(=O)NC(C#N)c1ccccc1C` (configuration not stated), for which the cytotoxicity at 10 µM is -1.65%.
To `COc1ccc(OCC(=O)NS(=O)(=O)c2ccc(Cl)s2)cc1` belongs 14.1%; to `CN(C)C(CNCc1nc(-c2ccsc2)no1)c1ccsc1` (configuration not stated), -1.63%; to `Cc1nc2ccccc2n1CCNCc1cccc(C#N)c1`, -0.591%.
For the compound `N#Cc1c(F)cccc1N1CCC(C(=O)Nc2nccs2)CC1`, the cytotoxicity at 10 µM was 0.329%.
To `Cc1ccc2cccc(S(=O)(=O)N(C)CC3CCN(C)CC3)c2n1` belongs -1.6%; to `COc1ccc(Br)cc1CN(C)c1nc2c(cnn2C)c(=O)[nH]1`, 48.1%; to `O=C(C1CCCc2[nH]ncc21)N1CCCC1` (configuration not stated), 8.53%.
To `CCc1nc(CN(C)CC2CCN(CCO)CC2)no1` belongs -9.68%.
The result for `Cc1noc(C(C)N2CCN(CCC(=O)N3CCCCC3)CC2)n1` (configuration not stated) reads -9.24%.
On to `CNC(=O)N1C[C@H]2N(c3ncccn3)CCC[C@@]2(C(=O)NCC2CC2)C1`, for which the cytotoxicity at 10 µM was -101%.
The result for `CC[C@@H](C)[C@@H](N)C(=O)Nc1cccc(-c2cnc(N)nc2)c1` reads 0.942%; that for `COCC(=O)N1CCC2(CCCN(Cc3ccc(Cl)cc3)CC2)CC1`, -0.153%.
To `CN(C)CCn1ccnc1C1CCCN(c2ncc(Cl)cc2F)C1` (configuration not stated) belongs -1.75%.
To `CC(C)CCn1cc(C(C(=O)O)N2CCSCC2)cn1` (configuration not stated) belongs -1.17%; to `COc1cccc(Cn2c(C)c(C)oc2=O)c1OC`, -2.34%.
Take `CN(C)CCCn1ccnc1C1CCCN(c2ncc(Cl)cc2F)C1` (configuration not stated): the cytotoxicity at 10 µM is -7.43%.
To `Cc1nc(Cn2c(=O)cnc3ccccc32)n(C)n1` belongs -0.825%.
To `COc1cccc2c(=O)n(Cc3ccnc(C)c3)cnc12` belongs -0.0198%; to `Cc1ccccc1C(=O)NC[C@@H]1CCN(C(=O)c2cccn2C)C[C@H]1O`, -45.3%.
In the case of `CCNC(=O)[C@@H]1C[C@H](N)CN1C(=O)c1cccc(CCC(C)(C)O)c1`, the cytotoxicity at 10 µM was determined as 4.61%.
`CCC[C@@H]1CN(Cc2ccccc2C#N)C[C@H]1NC(C)=O`: the cytotoxicity at 10 µM is -3.92%.
The result for `CC(C(=O)O)N1CC2(CCC1=O)CCN(CCc1ccccc1)CC2` (configuration not stated) reads -0.503%; that for `Cc1[nH]c2c(F)cccc2c1CC(=O)NC1CCCCNC1=O` (configuration not stated), 19.1%.
The result for `Cc1ccccc1CC(=O)N1CCc2c(ncnc2N2CCOCC2)C1` reads -3.39%; that for `COCCN(C)C[C@@H]1CN(Cc2ccnc3ccccc23)C[C@@H]1CO`, -6.33%.
For `CNC(=O)c1nc(CN2CCOC(CCCC(C)C)C2)no1` (configuration not stated), the cytotoxicity at 10 µM is -2.25%.
To `Cc1nn(C)cc1-c1cc(C(F)(F)F)n(CCCN)n1` belongs -6.25%.
For `Cc1cn[nH]c1C1CCCCN1C(=O)CCN1CCCCCC1` (configuration not stated), the cytotoxicity at 10 µM turned out to be 5.7%.
To `CC(C)(C)c1nc(CN2CCCN(Cc3cccs3)CC2)no1` belongs 6%; to `Cc1nc(C2CCCN2C(=O)c2cc3c(s2)CCC3)no1` (configuration not stated), -6.82%.
The result for `CC(NC(=O)N1CCC(n2cncn2)CC1)c1ccc(F)cc1` (configuration not stated) reads -3.66%; that for `c1ncn(CC2CN(Cc3ccc4c(c3)OCCO4)CCO2)n1` (configuration not stated), -0.282%; that for `CS(=O)(=O)c1ccc(CNC(=O)N2CCC(CO)CC2)cc1`, -11.6%.
For the compound `Cc1cnn(CC2CCCN2Cc2noc(CC(C)C)n2)c1` (configuration not stated), the cytotoxicity at 10 µM was -5.04%.
To `Cc1ccccc1CC(C)NC(=O)Nc1cnn(CC(N)=O)c1` (configuration not stated) belongs -11.5%; to `Cc1nn(C)c(N(C)C)c1CNCc1ccnc(N2CCOCC2)c1`, -13%; to `O=C(c1cc(Cl)ccc1F)N1CCCC1Cn1cccn1` (configuration not stated), 8.36%.
To `COc1cccc(OCC(=O)NS(=O)(=O)c2ccc(Br)s2)c1` belongs -16.1%.
To `Cc1cnn(CCNCC(=O)NCC2(c3ccccc3)CC2)c1` belongs 5.58%.
`CN(C)c1cc(C(=O)N2CCCCC2Cn2cccn2)ccn1` (configuration not stated): the cytotoxicity at 10 µM was -23%.
As to `Cc1nc2ccccc2nc1CN1CCCC1Cn1cccn1` (configuration not stated), the cytotoxicity at 10 µM was -31.4%.
In the case of `CS(=O)(=O)c1ccc(CNC(=O)NCC2CCOC2)cc1` (configuration not stated), the cytotoxicity at 10 µM was -9.22%.
To `COc1ccc(COCC(O)CNC(=O)c2cc(C)cc(C)c2)cc1` (configuration not stated) belongs 0.385%.
To `CCCc1nc(CN2CCN(Cc3noc(CCC)n3)CC2)no1` belongs -0.914%; to `COc1ccc(C)cc1CSCCn1nc2ccccn2c1=O`, 1.03%.
The result for `CC(C)N(C)Cc1cnc2n1CCN(Cc1ccc(F)cc1)C2` reads 1.44%; that for `O=C(CN1CC(c2nc(-c3ccco3)no2)C1)NCC1CCCO1` (configuration not stated), 2.21%.
Take `CCN1CC[C@@]2(C(=O)N3CCOCC3)CCN(S(=O)(=O)CC)CC[C@@H]12`: the cytotoxicity at 10 µM came to 8.92%.
The result for `Cc1nn(C)c(C)c1S(=O)(=O)N1CC[C@H]2O[C@@H](C)C[C@H]2C1` reads 2.79%; that for `CN(C)C(=O)CN1CCC2(CC1)COc1ccccc1S(=O)(=O)N(C)C2`, -0.259%.
In the case of `O=C(NCCc1cccs1)[C@H]1CO[C@H]2CCN(CC3CC3)C[C@H]2C1`, the cytotoxicity at 10 µM was -103%.
The result for `CN(C)C(=O)CN1C(=O)CCC12CCN(Cc1ccc(F)cc1)CC2` reads 7.8%.
To `CCN1C[C@@H]2[C@@H](OC)CCN(S(=O)(=O)c3ccccc3)[C@@H]2C1` belongs -2.7%.
